# Columns and labels:
# [1] = tested on: Mycobacterium tuberculosis; assay: Inhibition of multidrug resistance efflux pump in Mycobacterium tuberculosis H37Rv assessed as ethidium bromide MIC at 256 ug/ml after 7 days by two-dimensional broth microdilution checkerboard assay; details: 168 h
# [2] = tested on: Mycobacterium tuberculosis; assay: Inhibition of multidrug resistance efflux pump in Mycobacterium tuberculosis H37Rv assessed as rifampin MIC at 128 ug/ml after 7 days by two-dimensional broth microdilution checkerboard assay; details: 168 h
# [3] = tested on: Mycobacterium tuberculosis; assay: Inhibition of multidrug resistance efflux pump in Mycobacterium tuberculosis H37Rv assessed as amikacin MIC at 32 ug/ml after 7 days by two-dimensional broth microdilution checkerboard assay; details: 168 h
# [4] = tested on: Mycobacterium tuberculosis; assay: Inhibition of multidrug resistance efflux pump in Mycobacterium tuberculosis H37Rv assessed as ethidium bromide MIC at 16 ug/ml after 7 days by two-dimensional broth microdilution checkerboard assay; details: 168 h
# [5] = tested on: Mycobacterium tuberculosis; assay: Inhibition of multidrug resistance efflux pump in Mycobacterium tuberculosis H37Rv assessed as amikacin MIC at 8 ug/ml after 7 days by two-dimensional broth microdilution checkerboard assay; details: 168 h
# [6] = tested on: Mycobacterium tuberculosis; assay: Inhibition of multidrug resistance efflux pump in Mycobacterium tuberculosis H37Rv assessed as amikacin MIC at 256 ug/ml after 7 days by two-dimensional broth microdilution checkerboard assay; details: 168 h
# Summary of the method: (§1)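 M. tuberculosis H37Rv two-dimensional broth microdilution checkerboard. MICs of INH, RIF, AMK, OFX or EtBr were determined without and with graded sub-inhibitory compound concentrations, starting at ½ MIC. Where MIC was undeterminable, the highest concentration still permitting growth was taken as ½ MIC. FIC = MIC of antibacterial in combination / MIC alone. FIC ≤0.25 was scored as synergism and ≥2 as antagonism.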
# [7] = tested on: Mycobacterium tuberculosis; assay: Inhibition of multidrug resistance efflux pump in Mycobacterium tuberculosis H37Rv assessed as isoniazid MIC at 256 ug/ml after 7 days by two-dimensional broth microdilution checkerboard assay; details: 168 h; summary of the method: as §1
# [8] = tested on: Mycobacterium tuberculosis; assay: Inhibition of multidrug resistance efflux pump in Mycobacterium tuberculosis H37Rv assessed as ofloxacin MIC at 128 ug/ml after 7 days by two-dimensional broth microdilution checkerboard assay; details: 168 h
# [9] = tested on: Mycobacterium tuberculosis H37Rv; assay: Ratio of thioridazine to compound for Inhibition of multidrug resistance efflux pump in Mycobacterium tuberculosis H37Rv using ethidium bromide as substrate assessed as relative final fluorescence at 1/2 MIC by real-time fluorometry
# Summary of the method: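 H37Rv cells were loaded with EtBr at 0.5 µg/mL with test compound at ½ MIC. Where the MIC exceeded the testable range, the last determinable concentration was taken as ½ MIC. EtBr retention was followed by real-time fluorometry and expressed as relative final fluorescence (RFF), with verapamil and thioridazine as controls.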
# [10] = tested on: Mycobacterium tuberculosis; assay: Inhibition of multidrug resistance efflux pump in Mycobacterium tuberculosis H37Rv assessed as isoniazid MIC at 8 ug/ml after 7 days by two-dimensional broth microdilution checkerboard assay; details: 168 h
# [11] = tested on: Mycobacterium tuberculosis; assay: Inhibition of multidrug resistance efflux pump in Mycobacterium tuberculosis H37Rv assessed as ethidium bromide MIC at 4 ug/ml after 7 days by two-dimensional broth microdilution checkerboard assay; details: 168 h
# [12] = tested on: Mycobacterium tuberculosis; assay: Inhibition of multidrug resistance efflux pump in Mycobacterium tuberculosis H37Rv assessed as ofloxacin MIC at 32 ug/ml after 7 days by two-dimensional broth microdilution checkerboard assay; details: 168 h
# [13] = tested on: Mycobacterium tuberculosis; assay: Inhibition of multidrug resistance efflux pump in Mycobacterium tuberculosis H37Rv assessed as ofloxacin MIC at 8 ug/ml after 7 days by two-dimensional broth microdilution checkerboard assay; details: 168 h
# [14] = tested on: Mycobacterium tuberculosis; assay: Inhibition of multidrug resistance efflux pump in Mycobacterium tuberculosis H37Rv assessed as reduction in rifampin MIC at 64 ug/ml after 7 days by two-dimensional broth microdilution checkerboard assay
# [15] = tested on: Mycobacterium tuberculosis; assay: Inhibition of multidrug resistance efflux pump in Mycobacterium tuberculosis H37Rv assessed as amikacin MIC at 128 ug/ml after 7 days by two-dimensional broth microdilution checkerboard assay; details: 168 h
# [16] = tested on: Mycobacterium tuberculosis; assay: Inhibition of multidrug resistance efflux pump in Mycobacterium tuberculosis H37Rv assessed as rifampin MIC at 64 ug/ml after 7 days by two-dimensional broth microdilution checkerboard assay; details: 168 h
# [17] = tested on: Mycobacterium tuberculosis; assay: Inhibition of multidrug resistance efflux pump in Mycobacterium tuberculosis H37Rv assessed as amikacin MIC at 4 ug/ml after 7 days by two-dimensional broth microdilution checkerboard assay; details: 168 h
# [18] = tested on: Mycobacterium tuberculosis; assay: Inhibition of multidrug resistance efflux pump in Mycobacterium tuberculosis H37Rv assessed as ethidium bromide MIC at 8 ug/ml after 7 days by two-dimensional broth microdilution checkerboard assay; details: 168 h
# [19] = tested on: Mycobacterium tuberculosis; assay: Inhibition of multidrug resistance efflux pump in Mycobacterium tuberculosis H37Rv assessed as ofloxacin MIC at 256 ug/ml after 7 days by two-dimensional broth microdilution checkerboard assay; details: 168 h; summary of the method: as §1
# [20] = tested on: Mycobacterium tuberculosis; assay: Inhibition of multidrug resistance efflux pump in Mycobacterium tuberculosis H37Rv assessed as rifampin MIC at 256 ug/ml after 7 days by two-dimensional broth microdilution checkerboard assay; details: 168 h; summary of the method: as §1
# [21] = tested on: Mycobacterium tuberculosis; assay: Inhibition of multidrug resistance efflux pump in Mycobacterium tuberculosis H37Rv assessed as ofloxacin MIC at 64 ug/ml after 7 days by two-dimensional broth microdilution checkerboard assay; details: 168 h
# [22] = tested on: Mycobacterium tuberculosis; assay: Inhibition of multidrug resistance efflux pump in Mycobacterium tuberculosis H37Rv assessed as rifampin MIC at 4 ug/ml after 7 days by two-dimensional broth microdilution checkerboard assay; details: 168 h
# [23] = tested on: Mycobacterium tuberculosis; assay: Inhibition of multidrug resistance efflux pump in Mycobacterium tuberculosis H37Rv assessed as isoniazid MIC at 16 ug/ml after 7 days by two-dimensional broth microdilution checkerboard assay; details: 168 h
# [24] = tested on: Mycobacterium tuberculosis; assay: Inhibition of multidrug resistance efflux pump in Mycobacterium tuberculosis H37Rv assessed as isoniazid MIC at 128 ug/ml after 7 days by two-dimensional broth microdilution checkerboard assay; details: 168 h
# [25] = tested on: Mycobacterium tuberculosis; assay: Inhibition of multidrug resistance efflux pump in Mycobacterium tuberculosis H37Rv assessed as isoniazid MIC at 64 ug/ml after 7 days by two-dimensional broth microdilution checkerboard assay; details: 168 h
# [26] = tested on: Mycobacterium tuberculosis; assay: Inhibition of multidrug resistance efflux pump in Mycobacterium tuberculosis H37Rv assessed as amikacin MIC at 64 ug/ml after 7 days by two-dimensional broth microdilution checkerboard assay; details: 168 h
# [27] = tested on: Mycobacterium tuberculosis; assay: Inhibition of multidrug resistance efflux pump in Mycobacterium tuberculosis H37Rv assessed as ofloxacin MIC at 4 ug/ml after 7 days by two-dimensional broth microdilution checkerboard assay; details: 168 h
# [28] = tested on: Mycobacterium tuberculosis; assay: Inhibition of multidrug resistance efflux pump in Mycobacterium tuberculosis H37Rv assessed as isoniazid MIC at 4 ug/ml after 7 days by two-dimensional broth microdilution checkerboard assay; details: 168 h
# [29] = tested on: Mycobacterium tuberculosis; assay: Inhibition of multidrug resistance efflux pump in Mycobacterium tuberculosis H37Rv assessed as amikacin MIC at 16 ug/ml after 7 days by two-dimensional broth microdilution checkerboard assay; details: 168 h
# [30] = tested on: Mycobacterium tuberculosis; assay: Inhibition of multidrug resistance efflux pump in Mycobacterium tuberculosis H37Rv assessed as ethidium bromide MIC at 128 ug/ml after 7 days by two-dimensional broth microdilution checkerboard assay; details: 168 h
# [31] = tested on: Mycobacterium tuberculosis; assay: Inhibition of multidrug resistance efflux pump in Mycobacterium tuberculosis H37Rv using ethidium bromide as substrate assessed as relative final fluorescence at 1/2 MIC by real-time fluorometry
# [32] = tested on: Mycobacterium tuberculosis; assay: Inhibition of multidrug resistance efflux pump in Mycobacterium tuberculosis H37Rv assessed as rifampin MIC at 8 ug/ml after 7 days by two-dimensional broth microdilution checkerboard assay; details: 168 h
SMILES,MIC [3],MIC [4],MIC [5],MIC [10],MIC [11],MIC [12],MIC [13],MIC [16],MIC [17],MIC [18],MIC [21],MIC [22],MIC [23],MIC [25],MIC [26],MIC [27],MIC [28],MIC [29],RFU [31],MIC [32],also measured
CN1CCCCC1CCn1ccc2ccc(Br)cc21 (racemic),1 µg/mL,12.5 µg/mL,1 µg/mL,0.1 µg/mL,12.5 µg/mL,1 µg/mL,1 µg/mL,< 0.0156 µg/mL,1 µg/mL,12.5 µg/mL,< 0.0156 µg/mL,0.5 µg/mL,0.1 µg/mL,50 ng/mL,> 0.0156 µg/mL,1 µg/mL,0.1 µg/mL,1 µg/mL,1.22,0.25 µg/mL,MIC [1]: < 0.195 µg/mL; MIC [2]: < 0.0156 µg/mL; MIC [6]: < 0.0156 µg/mL; MIC [7]: < 0.00078 µg/mL; MIC [8]: < 0.0156 µg/mL; Ratio IC50 [9]: 2; fold change (FC) [14]: >164; MIC [15]: < 0.0156 µg/mL; MIC [19]: < 0.0156 µg/mL; MIC [20]: < 0.0156 µg/mL; MIC [24]: < 0.0015 µg/mL; MIC [30]: < 0.195 µg/mL
COc1ccc(N(CCC2CCCCN2C)C(C)C)cc1OC (racemic),2 µg/mL,12.5 µg/mL,2 µg/mL,0.1 µg/mL,12.5 µg/mL,2 µg/mL,2 µg/mL,0.25 µg/mL,2 µg/mL,12.5 µg/mL,2 µg/mL,0.25 µg/mL,0.1 µg/mL,100 ng/mL,2 µg/mL,2 µg/mL,0.1 µg/mL,2 µg/mL,0.84,0.25 µg/mL,MIC [1]: 12.5 µg/mL; MIC [2]: 0.25 µg/mL; MIC [6]: 2 µg/mL; MIC [7]: 0.1 µg/mL; MIC [8]: 2 µg/mL; Ratio IC50 [9]: 2; fold change (FC) [14]: 4; MIC [15]: 2 µg/mL; MIC [19]: 1 µg/mL; MIC [20]: < 0.0156 µg/mL; MIC [24]: 0.1 µg/mL; MIC [30]: 12.5 µg/mL
CSc1ccc2c(c1)N(CCC1CCCCN1C)c1ccccc1S2 (configuration not stated) [THIORIDAZINE],,,,,,,,,,,,,,,,,,,0.27,,
CN1CCCCC1CCn1cnc2ccccc21 (racemic),1 µg/mL,12.5 µg/mL,1 µg/mL,0.1 µg/mL,12.5 µg/mL,1 µg/mL,1 µg/mL,0.5 µg/mL,1 µg/mL,12.5 µg/mL,1 µg/mL,0.5 µg/mL,0.1 µg/mL,100 ng/mL,1 µg/mL,1 µg/mL,0.1 µg/mL,1 µg/mL,1,0.5 µg/mL,MIC [1]: < 0.195 µg/mL; MIC [2]: 0.5 µg/mL; MIC [6]: < 0.0156 µg/mL; MIC [7]: < 0.00078 µg/mL; MIC [8]: 1 µg/mL; Ratio IC50 [9]: 2; MIC [15]: 1 µg/mL; MIC [19]: < 0.0156 µg/mL; MIC [20]: < 0.0156 µg/mL; MIC [24]: 0.1 µg/mL; MIC [30]: 12.5 µg/mL
CN1CCCCC1CCn1c2ccccc2c2ccccc21 (racemic),0.625 µg/mL,6.25 µg/mL,1 µg/mL,0.1 µg/mL,12.5 µg/mL,1 µg/mL,1 µg/mL,< 0.0156 µg/mL,1 µg/mL,12.5 µg/mL,< 0.0156 µg/mL,1 µg/mL,0.1 µg/mL,< 0.078 ng/mL,< 0.0156 µg/mL,1 µg/mL,0.1 µg/mL,1 µg/mL,0.33,0.5 µg/mL,fold change (FC) [14]: >64

# Source: ChEMBL document CHEMBL3593164, “Rational Design and Synthesis of Thioridazine Analogues as Enhancers of the Antituberculosis Therapy” (J Med Chem, 2015)
